Assay outcomes (PubChem)
Rev-erbA mod – modulators of Rev-erb alpha DNA binding, primary screen, biochemical, FITC-DNA, fluorescence polarization, uHTS. Nuclear receptor subfamily 1 group D member 1 (Homo sapiens), P20393. Rev-erbα–FITC-DNA binding, 90 min. activity, % at 10 µM. 0.79% of 370,000 active. AID 1259318, 2017;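 active means activity above about 14%, limit read from the data; passing the limit was not always enough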
PG9 binder – binders of HIV-1 gp120 antibody PG9, primary screen, biochemical, TR-FRET | TR-FRET gp120-PG9 antibody binding | HIV-1 gp120 / PG9 antibody interaction | 0.43% of 360,000 active | inhibition, % at 6.7 µM; in the data active means inhibition above about 8.5%
NR2E3 ag-1 – NR2E3 agonists in two-hybrid cells, primary screen, cell-based, luminescence, CHO-S, Gal4-NCOR/VP16-NR2E3. 0.35% of 360,000 active. luciferase. inhibition of corepressor binding, % at 3.98 µM. AID 602229, 2012;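 active means inhibition above the mean of all tested compounds plus 3 SD, cut at about 70% in these data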;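 further: higher means lower luciferase signal from less NR2E3 corepressor binding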
MC4R antag cAMP – MC4R antagonists of cAMP signaling, primary screen, cell-based, TR-FRET, antagonist arm of biased-ligand search. Melanocortin receptor 4 (Homo sapiens), P32245. MC4R-expressing cells, MTII-stimulated cAMP, LANCE TR-FRET. inhibition, % at 6.5 µM. 0.48% of 360,000 active;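 active means inhibition above its plate's cutoff, the mean of tested wells on that plate plus 3 SD, cut at about 29% in these data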
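Material: U2OS-MC4R stable cell line | Reagent: Melanotan II challenge after compound preincubation | Doses: One concentration, 6.5 µM nominal | Incubation: 30-min compound preincubation, 1-h Melanotan II challenge, 1-h detection, room temperature | Signal: TR-FRET cAMP assay | Replicates: One well per compound, no replicates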
MC4R ag barr – MC4R agonists recruiting beta-arrestin, primary screen, cell-based, luminescence, agonist arm of biased-ligand search | Melanocortin receptor 4 (Homo sapiens), P32245 | U2OS MC4R beta-arrestin complementation; percent of melanotan II response, DMSO zero | activation, % at 8.9 µM | 0.98% of 360,000 active | AID 540308, 2011;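 active means activation above a per-plate cutoff, the mean activation of sample wells on that plate plus 3 SD, cut at about 8% in these data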
NR2E3 ag-2 – inhibitors of NR2E3-RetCOR corepressor binding, primary screen, NR2E3 agonist project, biochemical, TR-FRET, GST-NR2E3, biotin-RetCOR. inhibition of corepressor binding, % at 4.78 µM. 1536-well. Photoreceptor-specific nuclear receptor (Homo sapiens), Q9Y5X4. 0.12% of 320,000 active. AID 2300, 2010;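 active means percent inhibition above the cutoff of mean plus 3 SD of all tested compounds, set per screening campaign, cut at about 20% in these data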
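System: GST-tagged NR2E3 plus biotinylated RetCOR corepressor; Amount: 1.35 nM GST-tagged NR2E3 final; Dosing: single nominal compound dose of 4.8 µM; Schedule: 5 h incubation at 4 °C; Technique: TR-FRET with europium anti-GST and streptavidin-D2, 340 nm excitation; Controls: biotin wells as high control, 0.6% DMSO wells as low control.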
MC4R barr conf – MC4R beta-arrestin agonists, retest, confirmation, cell-based, luminescence, U2OS; shares compounds with MC4R ag barr; U2OS MC4R beta-arrestin recruitment; scaled DMSO 0%, Melanotan II 100%; activation, % at 8.9 µM; 31% of 2,400 active; AID 602192, 2012;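 active means mean activation across replicates above the hit cutoff set in the earlier primary screen, cut at about 8% in these data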
MOR DOR agonist – agonists of MOR-DOR heterodimerization, counter-screen for MC4R biased agonist project, cell-based, luminescence; AID 602194, 2012; 5.8% of 2,400 active; shares compounds with MC4R ag barr; activation, % at 9.2 µM; U2OS PathHunter beta-arrestin, beta-gal luminescence; percent of deltorphin B response, DMSO zero;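 active means mean activation across replicates exceeds the hit threshold derived in the earlier primary screen, cut at about 18% in these data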
Of the large screens only hits and unclear results are named; the others gave an inactive call (follow-up assays come after a bar, where shown). Compounds with a hit are over-represented: about 2.7% of the library has one in this group of screens.

CCOc1ccc(C(=O)Nc2ccc3c(c2)C(=O)NC3=O)cc1	none
C#Cc1ccc(NC(=O)C2(C)CCN2C(=O)Cc2ccc(C(C)(C)C)cc2)cc1 (centres undefined)	none (no result: NR2E3 ag-2)
Cc1c(Cl)cccc1N=c1c([N+](=O)[O-])nn(-c2ccccc2)n1O	MC4R ag barr 24 | MC4R barr conf inactive | MOR DOR agonist inactive
CCCc1cc(=O)oc2cc3oc(C)c(C)c3cc12	MC4R ag barr 13 | MC4R barr conf inactive | MOR DOR agonist inactive
COc1ccccc1Nc1nnc(SCC(=O)NC(=O)Nc2ccc3c(c2)OCCO3)s1	MC4R ag barr 17 | MC4R barr conf inactive | MOR DOR agonist inactive
CC1=C(SCCC#N)S/C(=C2\SC(C)=C(SCCC#N)S2)S1	MC4R ag barr 19 | MC4R barr conf inactive | MOR DOR agonist inactive
CCSc1ccc(-c2cc(NC=O)c3ncc(-c4cccc(C(=O)NCCN(C)C)c4)n3c2)cc1	MC4R ag barr 11 (no result: NR2E3 ag-2) | MC4R barr conf 13 | MOR DOR agonist inactive
OC(CNCCc1ccc(C(F)(F)F)cc1)COC(c1ccccc1)c1ccccc1 (centres undefined)	MC4R ag barr 36 | MC4R barr conf 22 | MOR DOR agonist inactive
Brc1ccc(-c2nnc3ccc(Nc4ccccc4)nn23)cc1	none (no result: Rev-erbA mod, PG9 binder, NR2E3 ag-1, MC4R antag cAMP, MC4R ag barr)
CCc1ccc(NC(=O)CN2CCN(c3ccc(OC)cc3)CC2)cc1	none (no result: NR2E3 ag-2)
O=C(C1=C(O)C(=O)N(CC2CCCO2)C1c1cccnc1)c1ccco1 (centres undefined)	none
CC1CC(C)(C)CC2(C1)NC(=O)N(CC(=O)NCC(c1ccco1)N1CCCCC1)C2=O (centres undefined)	none
CN(C)Cc1c(O)ccc2c3c(c(=O)oc12)CCCCC3	none
COCCNC(=O)c1ccc2c(=O)n(CCCN3CCCC3=O)c(=S)[nH]c2c1	none
O=C1COc2ccc(S(=O)(=O)N3CCN(c4cccc(Cl)c4)CC3)cc2N1	MC4R ag barr 9.6 | MC4R barr conf inactive | MOR DOR agonist inactive
C=CCN1C(=O)C(CC(=O)Nc2ccc(OCCC)cc2)N(CCCN2CCN(Cc3ccccc3)CC2)C1=S (centres undefined)	MC4R ag barr 22 | MC4R barr conf 9.4 | MOR DOR agonist 22
COCCn1c(SCC(=O)N2CCOCC2)nnc1-c1ccncc1	none
CCCCN(C(=O)Cc1cccs1)c1nnc(-c2cccnc2)s1	none
C=CCc1cc(/C=N/NC(=O)CSc2nnc(CCCc3ccc(OC)cc3)o2)cc(OC)c1O	MC4R ag barr 33 | MC4R barr conf inactive | MOR DOR agonist inactive
COc1ccc(C2=NN(C(=O)CSc3ncccn3)C(c3ccc(OC)cc3)C2)cc1 (centres undefined)	none
Nc1c(C(=O)Nc2cccc(F)c2)nnn1-c1ccc2c(c1)OCCO2	MC4R ag barr 11 | MC4R barr conf inactive | MOR DOR agonist inactive
